Measured values reported in article PMC1182329 (Nucleic Acids Research, 2005).
Like-named read-outs stand apart in the source and are kept apart here.

Columns and labels:
[1] = test system: VSV-G pseudotyped HIV-1 virions; settings: 1 h
[2] = test system: TAR-RNA; assay: Gel retardation assay; assay type: binding, HIV-1; settings: compared with PNATAR–penetratin and PNATAR–tat conjugates; data not shown
[3] = test system: CEM cells; assay: Uptake kinetics with 125I-labeled conjugates; assay type: cell-based; settings: slope of Hill plot of uptake data, 125I-labeled conjugate, room temperature, 30 s
In short: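 125I-labeled conjugate purified by gel filtration and C18 reverse phase, quantified at A260, and specific radioactivity set with unlabeled conjugate. 1 × 10^6 CEM cells exposed to varying concentrations at room temperature for 30 s, then filtered on glass fiber, washed with PBS. Internalized conjugate measured by gamma counting from specific radioactivity; nH taken from Hill plot slope.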

[4] = test system: VSV-G pseudotyped HIV-1 in CEM cells

Compound	IC50 [1] [µM]	binding pattern to TAR-RNA in gel shift assay [2]	Hill coefficient (nH) of uptake [3]	inhibition of HIV-1 replication [4] [%]	inhibition of HIV-1 replication (words) [4]	IC50 ([4]; VSV-G pseudotyped in CEM cells, 48 h) [µM]	IC50 ([4]; read-out: Antiviral efficacy IC50) [µM]
CC(=O)N[C@@H](CSSC[C@H](N)C(=O)NCC(=O)N[C@@H](CCCNC(=N)N)C(=O)N[C@@H](CCCCN)C(=O)N[C@@H](CCCCN)C(=O)N[C@@H](CCCNC(=N)N)C(=O)N[C@@H](CCCNC(=N)N)C(=O)N[C@@H](CCC(N)=O)C(=O)N[C@@H](CCCNC(=N)N)C(=O)N[C@@H](CCCNC(=N)N)C(=O)N[C@@H](CCCNC(=N)N)C(=O)N1CCC[C@H]1C(=O)N1CCC[C@H]1C(=O)N[C@@H](CCC(N)=O)C(=O)O)C(=O)NCCN(CC(=O)NCCN(CC(=O)NCCN(CC(=O)NCCN(CC(=O)NCCN(CC(=O)NCCN(CC(=O)NCCN(CC(=O)NCCN(CC(=O)NCCN(CC(=O)NCCN(CC(=O)NCCN(CC(=O)NCCN(CC(=O)NCCN(CC(=O)NCCN(CC(=O)NCCN(CC(=O)NCCN(CC(N)=O)C(=O)Cn1cc(C)c(=O)[nH]c1=O)C(=O)Cn1ccc(N)nc1=O)C(=O)Cn1cc(C)c(=O)[nH]c1=O)C(=O)Cn1cnc2c(N)ncnc21)C(=O)Cn1cnc2c(=O)[nH]c(N)nc21)C(=O)Cn1cnc2c(N)ncnc21)C(=O)Cn1ccc(N)nc1=O)C(=O)Cn1cc(C)c(=O)[nH]c1=O)C(=O)Cn1ccc(N)nc1=O)C(=O)Cn1cnc2c(=O)[nH]c(N)nc21)C(=O)Cn1cnc2c(=O)[nH]c(N)nc21)C(=O)Cn1cnc2c(N)ncnc21)C(=O)Cn1ccc(N)nc1=O)C(=O)Cn1ccc(N)nc1=O)C(=O)Cn1ccc(N)nc1=O)C(=O)Cn1cc(C)c(=O)[nH]c1=O [PNATAR–tat-peptide]	0.037						
Ac-Cys-TCC-CAG-GCT-CAG-ATC-T [PNATAR]		same binding pattern					
CC[C@H](C)[C@H](NC(=O)[C@H](CCCCN)NC(=O)[C@@H](NC(=O)[C@H](CCC(N)=O)NC(=O)[C@H](CCCNC(=N)N)NC(=O)[C@@H](N)CSSC[C@H](NC(C)=O)C(=O)NCCN(CC(=O)NCCN(CC(=O)NCCN(CC(=O)NCCN(CC(=O)NCCN(CC(=O)NCCN(CC(=O)NCCN(CC(=O)NCCN(CC(=O)NCCN(CC(=O)NCCN(CC(=O)NCCN(CC(=O)NCCN(CC(=O)NCCN(CC(=O)NCCN(CC(=O)NCCN(CC(=O)NCCN(CC(N)=O)C(=O)Cn1cc(C)c(=O)[nH]c1=O)C(=O)Cn1ccc(N)nc1=O)C(=O)Cn1cc(C)c(=O)[nH]c1=O)C(=O)Cn1cnc2c(N)ncnc21)C(=O)Cn1cnc2c(=O)[nH]c(N)nc21)C(=O)Cn1cnc2c(N)ncnc21)C(=O)Cn1ccc(N)nc1=O)C(=O)Cn1cc(C)c(=O)[nH]c1=O)C(=O)Cn1ccc(N)nc1=O)C(=O)Cn1cnc2c(=O)[nH]c(N)nc21)C(=O)Cn1cnc2c(=O)[nH]c(N)nc21)C(=O)Cn1cnc2c(N)ncnc21)C(=O)Cn1ccc(N)nc1=O)C(=O)Cn1ccc(N)nc1=O)C(=O)Cn1ccc(N)nc1=O)C(=O)Cn1cc(C)c(=O)[nH]c1=O)[C@@H](C)CC)C(=O)N[C@@H](Cc1c[nH]c2ccccc12)C(=O)N[C@@H](Cc1ccccc1)C(=O)N[C@@H](CCC(N)=O)C(=O)N[C@@H](CC(N)=O)C(=O)N[C@@H](CCCNC(=N)N)C(=O)N[C@@H](CCCNC(=N)N)C(=O)N[C@@H](CCSC)C(=O)N[C@@H](CCCCN)C(=O)N[C@@H](Cc1c[nH]c2ccccc12)C(=O)N[C@@H](CCCCN)C(=O)N[C@@H](CCCCN)C(=O)O [PNATAR–penetratin]	0.028		1.8	~50	did not inhibit	0.8	0.8
